Test results: ChEMBL document CHEMBL1124820, “Total synthesis of the four stereoisomers of dihexadecanoyl phosphatidylinositol and the substrate stereospecificity of human erythrocyte membrane phosphatidylinositol 4-kinase” (J Med Chem, 1990)

Assays:
[1] = molecular target: T1, Phosphatidylinositol 4-kinase, PI4K (Homo sapiens) (UniProt Q9BTU6+Q8TCG2+Q9UBF8+P42356); assay: Rate of phosphorylation was determined with that of mammalian PI using human erythrocyte PI 4-kinase at 200 uM substrate; type: functional
How it was run: (§1)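 Enzyme was extracted with Triton X-100 from human erythrocyte membranes and purified about 90-fold. Substrate at 200 μM final was tested in mixed micelles with 0.3% Triton X-100, 100 μM [γ-32P]ATP, 15 mM MgCl2, 1 mM EGTA, 1 mM DTT, 0.1 M NaCl and 50 mM HEPES pH 7.4 at 30 °C. Reactions were stopped with acidified CHCl3/MeOH, and organic-phase 32P was counted. Rates were expressed relative to mammalian PI, triplicate, mean ± SE.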

[2] = molecular target: T1, Phosphatidylinositol 4-kinase, PI4K (Homo sapiens); assay: Percent relative rate of phosphorylation was determined using human erythrocyte PI 4-kinase; type: functional; how it was run: as §1

T1 sequence (P42356 whole entry, looked up): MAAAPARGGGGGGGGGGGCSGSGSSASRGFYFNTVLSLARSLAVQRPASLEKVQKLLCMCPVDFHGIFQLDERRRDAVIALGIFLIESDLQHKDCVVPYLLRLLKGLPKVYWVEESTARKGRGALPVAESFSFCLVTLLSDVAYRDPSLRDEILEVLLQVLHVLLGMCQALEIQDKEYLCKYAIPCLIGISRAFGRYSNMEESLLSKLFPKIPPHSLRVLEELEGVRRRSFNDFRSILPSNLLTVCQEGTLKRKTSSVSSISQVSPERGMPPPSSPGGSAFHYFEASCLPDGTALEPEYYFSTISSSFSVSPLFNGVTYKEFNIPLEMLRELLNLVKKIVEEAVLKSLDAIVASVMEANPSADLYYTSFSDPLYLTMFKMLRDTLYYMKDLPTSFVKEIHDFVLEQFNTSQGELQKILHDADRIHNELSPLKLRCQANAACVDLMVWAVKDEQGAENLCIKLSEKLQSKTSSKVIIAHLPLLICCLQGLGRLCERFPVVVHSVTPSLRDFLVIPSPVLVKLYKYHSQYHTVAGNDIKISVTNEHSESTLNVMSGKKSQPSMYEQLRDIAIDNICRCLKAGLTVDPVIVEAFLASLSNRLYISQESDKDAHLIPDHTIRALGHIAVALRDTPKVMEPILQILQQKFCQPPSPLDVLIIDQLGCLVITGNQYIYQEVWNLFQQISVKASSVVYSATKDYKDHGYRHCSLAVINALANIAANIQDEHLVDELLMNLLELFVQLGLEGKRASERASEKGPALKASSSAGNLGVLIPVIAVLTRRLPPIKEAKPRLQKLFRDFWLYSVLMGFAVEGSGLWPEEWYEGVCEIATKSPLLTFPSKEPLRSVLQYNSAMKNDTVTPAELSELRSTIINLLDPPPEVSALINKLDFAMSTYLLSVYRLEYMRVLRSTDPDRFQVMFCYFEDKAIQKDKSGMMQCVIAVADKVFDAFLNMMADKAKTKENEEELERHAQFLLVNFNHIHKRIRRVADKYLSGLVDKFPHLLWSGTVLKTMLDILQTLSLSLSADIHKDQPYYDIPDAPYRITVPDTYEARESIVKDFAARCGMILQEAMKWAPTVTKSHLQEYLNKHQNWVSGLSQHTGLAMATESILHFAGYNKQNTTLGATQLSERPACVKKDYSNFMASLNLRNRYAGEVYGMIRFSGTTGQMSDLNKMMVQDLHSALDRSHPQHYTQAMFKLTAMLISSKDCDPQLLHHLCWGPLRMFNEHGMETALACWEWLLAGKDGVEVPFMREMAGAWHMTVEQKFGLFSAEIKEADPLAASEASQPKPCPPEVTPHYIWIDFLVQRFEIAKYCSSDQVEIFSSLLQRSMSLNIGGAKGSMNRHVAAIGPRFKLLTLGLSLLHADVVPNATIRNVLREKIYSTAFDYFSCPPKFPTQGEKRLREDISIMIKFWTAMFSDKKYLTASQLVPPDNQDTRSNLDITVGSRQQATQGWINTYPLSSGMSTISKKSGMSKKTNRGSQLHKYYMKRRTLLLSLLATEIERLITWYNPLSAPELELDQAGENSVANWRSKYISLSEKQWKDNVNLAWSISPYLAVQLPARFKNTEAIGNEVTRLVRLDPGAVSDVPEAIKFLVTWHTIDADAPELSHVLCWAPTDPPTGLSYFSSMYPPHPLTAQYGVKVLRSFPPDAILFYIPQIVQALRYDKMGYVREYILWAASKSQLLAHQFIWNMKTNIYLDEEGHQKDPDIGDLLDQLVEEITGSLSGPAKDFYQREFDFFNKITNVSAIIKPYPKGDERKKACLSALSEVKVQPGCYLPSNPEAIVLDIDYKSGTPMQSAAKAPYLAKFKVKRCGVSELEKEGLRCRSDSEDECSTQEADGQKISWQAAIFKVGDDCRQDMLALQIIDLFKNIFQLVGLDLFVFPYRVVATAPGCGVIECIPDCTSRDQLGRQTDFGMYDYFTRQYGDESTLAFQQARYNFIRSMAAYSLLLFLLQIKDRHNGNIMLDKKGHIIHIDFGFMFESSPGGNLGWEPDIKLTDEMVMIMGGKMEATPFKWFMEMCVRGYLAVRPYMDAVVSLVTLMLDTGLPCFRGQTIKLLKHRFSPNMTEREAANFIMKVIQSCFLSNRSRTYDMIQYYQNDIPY
T1 sequence (Q8TCG2 whole entry, looked up): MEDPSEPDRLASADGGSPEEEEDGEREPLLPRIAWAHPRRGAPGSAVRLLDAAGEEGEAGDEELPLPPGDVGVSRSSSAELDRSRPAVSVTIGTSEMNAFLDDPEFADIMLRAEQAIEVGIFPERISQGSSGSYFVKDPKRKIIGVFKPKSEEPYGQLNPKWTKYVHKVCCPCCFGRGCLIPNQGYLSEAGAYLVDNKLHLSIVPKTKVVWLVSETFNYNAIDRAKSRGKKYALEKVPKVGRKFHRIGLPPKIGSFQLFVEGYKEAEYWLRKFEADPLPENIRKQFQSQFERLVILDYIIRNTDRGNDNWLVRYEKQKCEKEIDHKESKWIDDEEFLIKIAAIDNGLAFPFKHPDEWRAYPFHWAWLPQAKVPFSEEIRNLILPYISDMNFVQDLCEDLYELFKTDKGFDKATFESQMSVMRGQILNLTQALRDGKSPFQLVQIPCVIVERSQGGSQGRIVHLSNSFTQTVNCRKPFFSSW
T1 sequence (Q9BTU6 whole entry, looked up): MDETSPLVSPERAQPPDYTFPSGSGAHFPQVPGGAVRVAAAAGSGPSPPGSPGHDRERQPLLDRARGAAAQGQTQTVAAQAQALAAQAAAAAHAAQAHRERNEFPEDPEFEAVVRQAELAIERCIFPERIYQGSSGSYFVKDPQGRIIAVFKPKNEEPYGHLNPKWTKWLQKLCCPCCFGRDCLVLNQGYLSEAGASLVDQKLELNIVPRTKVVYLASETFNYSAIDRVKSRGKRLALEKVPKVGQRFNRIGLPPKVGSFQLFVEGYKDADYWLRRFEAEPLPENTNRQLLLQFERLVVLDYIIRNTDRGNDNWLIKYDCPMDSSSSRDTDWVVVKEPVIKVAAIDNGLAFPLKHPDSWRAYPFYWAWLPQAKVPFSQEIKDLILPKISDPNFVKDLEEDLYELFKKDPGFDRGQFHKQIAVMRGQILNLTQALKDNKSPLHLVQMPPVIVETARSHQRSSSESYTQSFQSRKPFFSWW
T1 sequence (Q9UBF8 whole entry, looked up): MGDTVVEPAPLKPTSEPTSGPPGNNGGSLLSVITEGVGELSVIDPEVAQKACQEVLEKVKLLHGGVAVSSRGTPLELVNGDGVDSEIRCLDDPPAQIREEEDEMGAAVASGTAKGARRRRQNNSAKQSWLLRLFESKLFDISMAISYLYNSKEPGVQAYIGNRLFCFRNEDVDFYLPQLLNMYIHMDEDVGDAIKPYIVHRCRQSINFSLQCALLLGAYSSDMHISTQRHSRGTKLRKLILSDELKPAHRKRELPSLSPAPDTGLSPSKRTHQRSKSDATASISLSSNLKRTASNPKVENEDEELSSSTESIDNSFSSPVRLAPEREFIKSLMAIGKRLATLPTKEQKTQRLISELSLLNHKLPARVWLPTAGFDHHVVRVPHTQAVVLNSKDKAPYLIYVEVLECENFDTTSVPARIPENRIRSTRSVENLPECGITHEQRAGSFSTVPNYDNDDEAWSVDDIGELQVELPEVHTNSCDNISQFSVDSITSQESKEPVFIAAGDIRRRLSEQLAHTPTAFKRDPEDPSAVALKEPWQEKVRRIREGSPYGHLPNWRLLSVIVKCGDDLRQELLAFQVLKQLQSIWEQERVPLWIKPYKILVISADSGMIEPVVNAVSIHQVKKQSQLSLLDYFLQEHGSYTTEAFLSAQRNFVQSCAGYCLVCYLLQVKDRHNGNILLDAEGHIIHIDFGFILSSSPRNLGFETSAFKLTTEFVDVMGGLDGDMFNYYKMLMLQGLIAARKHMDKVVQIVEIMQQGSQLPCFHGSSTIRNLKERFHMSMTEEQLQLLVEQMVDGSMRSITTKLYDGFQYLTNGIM

Rate of formation [1] | Relative rate [2] | SMILES
23.5 pmol/min | 100% | CCCCC/C=C/C/C=C/C/C=C/C/C=C/CCCC(=O)OC(COC(=O)CCCCCCCCCCCCCCCCC)COP(=O)(O)OC1C(O)C(O)C(O)C(O)C1O (stereo not given)
24.9 pmol/min | 106% | CCCCCCCCCCCCCCCC(=O)OCC(COP(=O)(O)OC1C(O)C(O)C(O)C(O)C1O)OC(=O)CCCCCCCCCCCCCCC (stereo in doubt; 10a)
23.5 pmol/min | 100% | CCCCCCCCCCCCCCCC(=O)OCC(COP(=O)(O)OC1C(O)C(O)C(O)C(O)C1O)OC(=O)CCCCCCCCCCCCCCC (stereo in doubt; 10b)
1.01 pmol/min | 4.3% | CCCCCCCCCCCCCCCC(=O)OCC(COP(=O)(O)OC1C(O)C(O)C(O)C(O)C1O)OC(=O)CCCCCCCCCCCCCCC (stereo in doubt; 10c)
0.76 pmol/min | 3.2% | CCCCCCCCCCCCCCCC(=O)OCC(COP(=O)(O)OC1C(O)C(O)C(O)C(O)C1O)OC(=O)CCCCCCCCCCCCCCC (stereo in doubt; 10d)
